Consider six compounds from ChEMBL document CHEMBL2346548, “Design, synthesis, and structure-activity relationship studies of tryptanthrins as antitubercular agents” (J Nat Prod, 2013).

Values after ≈ are worked out from the molar mass of the structure shown.

Usually MIC stands for the lowest concentration found to suppress growth. Usually solubility stands for how much of the substance goes into solution per volume. As usually defined, the Papp B→A is how fast a substance crosses the layer from the basolateral side. As a reminder, the logD is lipophilicity at a set pH, counting ionised and neutral species. In general, IC50 refers to the concentration at which inhibition is half-maximal. Broadly, the MIC90 is an inhibitory concentration at the 90% level, which refers to growth in some studies and to a panel of isolates in others. As a reminder, the inhibition is the share of the control response that was lost under treatment. A word on the efflux ratio: it is the permeability from basolateral to apical divided by that in the opposite direction, in the common usage. The Papp A→B is how fast a substance crosses the layer from the apical side.

Data set [1] relates to Mycobacterium tuberculosis. Briefly: Antitubercular activity against Mycobacterium tuberculosis H37Rv incubated at 37 degC for 7 days by microplate alamar blue assay. It counts as functional. The settings on record: for MIC: Mycobacterium tuberculosis, H37Rv, 168 h. The procedure, abridged:
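Mtb H37Rv was grown in 7H9 broth with glycerol, Casitone, 10% OADC and 0.05% Tween 80 to OD600 0.4. Compounds were 2-fold serially diluted from DMSO stocks in 7H9, and wells were inoculated at 2 × 10⁵ CFU/mL. After 7 days at 37 °C, Alamar Blue was added and read after a further 24 h. MIC was the lowest concentration preventing the blue-to-pink change.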

Data set [2] can be described thus: Solubility in simulated gastric fluid at pH 1.5 by HPLC method. It counts as physicochemical. The essentials:
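Compound at 200 μM final in 2% DMSO in simulated gastric fluid, shaken 24 h at room temperature; HPLC-photodiode array detection at 230 nm; duplicate means.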

Data set [3] is described as follows: Permeability across basolateral to apical side in human Caco2 cells incubated for 1 hr at 37 degC by HPLC-MS/MS method. Format: ADME, cell-based. The settings on record: Caco-2.
In data set [4] the test system is Mycobacterium tuberculosis. As to the kind of experiment: Antitubercular activity against Mycobacterium tuberculosis H37Rv incubated at 37 degC for 14 days in presence of 40% human serum by microplate alamar blue assay. Format: functional. The settings on record: 336 h. The essentials:
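This is the MABA run in 7H9 broth containing 40% human serum. Compounds were 2-fold serially diluted, and wells were inoculated with H37Rv at 2 × 10⁵ CFU/mL. Incubation was at 37 °C for 14 days, then Alamar Blue was added. MIC was the lowest concentration preventing the blue-to-pink colour change.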
On the technique in general: Alamar Blue is a resazurin reagent that responds to reducing activity.

Data set [5] is described as follows: Distribution coefficient, log D of the compound between n-octanol and PBS buffer at pH 7.4 incubated for 1 hr by shake flask method. Format: physicochemical. The essentials:
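Partition between n-octanol and PBS pH 7.4 after 1 h shaking at room temperature; phases analysed by HPLC with photodiode detection; logD = log10 of organic/aqueous amount.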

In data set [6] the test system is Vero. Briefly: Cytotoxicity against african green monkey Vero cells. It counts as cell-based, Chlorocebus sabaeus. The settings on record: Chlorocebus sabaeus, Vero; read-out: IC50.
Data set [7] concerns Mycobacterium tuberculosis. As to the kind of experiment: Antitubercular activity against non-replicating Mycobacterium tuberculosis H37Rv incubated for 10 days by LORA method. Format: functional. The settings on record: 240 h. The procedure, abridged:
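H37Rv carrying pFCA-luxAB was adapted to low oxygen by gradual self-depletion in a sealed, slowly stirred flask. It was then exposed to compounds for 10 days under anaerobic conditions. Cultures recovered for 28 h in ambient oxygen before n-decanal substrate was added and luminescence read. MIC was the lowest concentration giving a 90% reduction in luminescence versus untreated controls.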

Data set [8] concerns the target CYP2C9 (Homo sapiens, UniProt P11712). As to the kind of experiment: Inhibition of human recombinant CYP2C9 at 10 uM incubated for 80 mins at 37 degC using 7-methoxy-4-trifluoromethylcoumarin substrate. Format: ADME. The settings on record: recombinant CYP2C9, probe 7-methoxy-4-trifluoromethylcoumarin.
For data set [9], the target named is CYP2C19 (Homo sapiens, UniProt P33261). Briefly: Inhibition of human recombinant CYP2C19 at 10 uM incubated for 60 mins at 37 degC using 3-cyano-7-ethoxycoumarin substrate. It counts as ADME. The settings on record: recombinant CYP2C19, probe 3-cyano-7-ethoxycoumarin.
The target of data set [10] is CYP3A4 (Homo sapiens, UniProt P08684). As to the kind of experiment: Inhibition of human recombinant CYP3A4 at 10 uM incubated for 30 mins at 37 degC using 7-benzyloxy-4-(trifluoromethyl)coumarin substrate. It counts as ADME. The settings on record: recombinant CYP3A4, probe 7-benzyloxy-4-(trifluoromethyl)coumarin.
Data set [11] is described as follows: Protein binding in human plasma at 10 uM incubated for 8 hrs at 37 degC by equilibrium dialysis method. Format: ADME, cell-free. The settings on record: read-out: PPB (converted). The procedure, abridged:
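Equilibrium dialysis: 10 μM compound in 1% DMSO in human plasma vs 0.05 M phosphate buffer pH 7.5 across 12–14 K cutoff membrane, at least 8 h at 37 °C; HPLC-photodiode detection at 230 nm; duplicate means.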
A general note: In equilibrium dialysis free small molecules cross a membrane that holds back macromolecules.

Data set [12] is described as follows: Efflux ratio in human Caco2 cells incubated for 1 hr at 37 degC by HPLC-MS/MS method. The settings on record: Caco-2. Format: ADME, cell-based.
Data set [13] can be described thus: Metabolic stability in human liver microsomes assessed as parent compound remaining at 1 uM incubated for 1 hr by HPLC-MS/MS method. The settings on record: read-out: Stability. Format: ADME, Microsome. The procedure, abridged: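 Pooled mixed-gender human liver microsomes (0.3 mg/mL protein), 1 μM compound with NADP-regenerating system in phosphate buffer pH 7.4, 1 h at 37 °C; parent measured at start and end by HPLC-MS/MS; duplicate means.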

The nature of data set [14]: Permeability across apical to basolateral side in human Caco2 cells incubated for 1 hr at 37 degC by HPLC-MS/MS method. It counts as ADME, cell-based. The settings on record: Caco-2. The procedure, abridged:
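TC7 (Caco-2 subclone) monolayer; 10 μM compound in 1% DMSO in HBSS-MES pH 6.5 on apical donor side, basolateral receiver pH 7.4; shaken 1 h at 37 °C; receiver sampled, HPLC-MS/MS; duplicate means.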
(In general: Passage across Caco-2 layers is used to estimate intestinal permeability.)

The nature of data set [15]: Solubility in simulated intestinal fluid at pH 7.6 by HPLC method. It counts as physicochemical. The essentials: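 Simulated intestinal fluid medium; each analogue 200 μM final in 2% DMSO, shaken 24 h at room temperature, then HPLC with photodiode array read at 230 nm; duplicate, means given.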
Data set [16] can be described thus: Aqueous solubility in PBS buffer at pH 7.4 by HPLC method. It counts as physicochemical. The settings on record: PBS buffer, read-out: solubility. The procedure, abridged: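 Compound at 200 μM final in 2% DMSO in PBS pH 7.4, shaken 24 h at room temperature; quantified by HPLC with photodiode array detection at 230 nm; duplicate, mean reported.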

Sequence of CYP2C9 (P11712 whole entry): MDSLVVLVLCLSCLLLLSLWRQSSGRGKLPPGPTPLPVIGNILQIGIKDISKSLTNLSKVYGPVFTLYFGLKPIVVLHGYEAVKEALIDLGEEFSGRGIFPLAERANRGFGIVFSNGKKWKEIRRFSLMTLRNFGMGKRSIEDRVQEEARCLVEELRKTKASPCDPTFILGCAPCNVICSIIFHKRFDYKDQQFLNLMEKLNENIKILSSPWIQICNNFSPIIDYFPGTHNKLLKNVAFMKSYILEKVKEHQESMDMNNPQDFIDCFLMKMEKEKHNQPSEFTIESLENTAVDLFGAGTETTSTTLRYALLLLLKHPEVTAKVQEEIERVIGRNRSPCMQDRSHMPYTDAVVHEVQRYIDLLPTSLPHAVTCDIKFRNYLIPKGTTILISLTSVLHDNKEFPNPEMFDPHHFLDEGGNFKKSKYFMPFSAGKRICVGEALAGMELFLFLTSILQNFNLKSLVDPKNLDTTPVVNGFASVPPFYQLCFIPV
Sequence of CYP2C19 (P33261 whole entry): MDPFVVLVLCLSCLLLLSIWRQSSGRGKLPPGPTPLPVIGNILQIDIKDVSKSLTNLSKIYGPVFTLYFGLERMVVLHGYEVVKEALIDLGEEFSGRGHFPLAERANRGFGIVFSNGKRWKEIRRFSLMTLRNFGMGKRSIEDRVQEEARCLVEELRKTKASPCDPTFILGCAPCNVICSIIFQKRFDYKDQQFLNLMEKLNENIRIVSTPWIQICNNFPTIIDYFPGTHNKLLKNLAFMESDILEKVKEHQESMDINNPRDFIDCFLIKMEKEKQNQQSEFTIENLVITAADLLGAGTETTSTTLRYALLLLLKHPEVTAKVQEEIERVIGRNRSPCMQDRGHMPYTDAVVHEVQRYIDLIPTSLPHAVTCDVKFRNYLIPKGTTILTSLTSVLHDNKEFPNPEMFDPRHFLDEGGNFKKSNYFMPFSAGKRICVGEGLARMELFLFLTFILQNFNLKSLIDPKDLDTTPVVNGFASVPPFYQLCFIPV
Sequence of CYP3A4 (P08684 whole entry): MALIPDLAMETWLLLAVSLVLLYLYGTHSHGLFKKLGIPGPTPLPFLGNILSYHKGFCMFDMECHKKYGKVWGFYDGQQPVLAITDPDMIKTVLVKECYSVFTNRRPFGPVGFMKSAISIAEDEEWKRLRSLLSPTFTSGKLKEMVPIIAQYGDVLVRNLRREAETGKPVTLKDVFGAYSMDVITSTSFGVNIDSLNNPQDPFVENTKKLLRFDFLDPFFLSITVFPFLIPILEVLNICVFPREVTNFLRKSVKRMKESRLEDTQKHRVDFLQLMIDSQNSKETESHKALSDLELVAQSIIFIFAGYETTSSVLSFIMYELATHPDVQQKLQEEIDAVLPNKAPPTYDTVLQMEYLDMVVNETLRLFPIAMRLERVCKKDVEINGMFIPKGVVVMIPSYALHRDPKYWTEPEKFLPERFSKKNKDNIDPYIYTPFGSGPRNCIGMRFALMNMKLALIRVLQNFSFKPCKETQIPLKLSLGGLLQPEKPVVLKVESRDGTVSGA

Consider `O=C1c2cc(Cl)ccc2-n2c1nc1ncccc1c2=O`, for which the MBC90 in [1] was 0.25 µg/mL (≈ 0.881 µM). Moreover, the MIC was determined as 0.125 µg/mL (≈ 0.441 µM) in data set [1] and 0.125 µg/mL in data set [4]. Moreover, the values for the solubility in data set [2], in [15] and in data set [16] were 6 µM (≈ 1.7 µg/mL), 18.9 µM (≈ 5.36 µg/mL) and 8 µM (≈ 2.27 µg/mL), respectively. Further, in data set [3], the Papp B→A at 1 h was found to be 44 ×10⁻⁶ cm/s. Besides, the logD at 1 h in data set [5] came to 1.77. In data set [6], the IC50 is 5.4 µg/mL (≈ 19 µM). Moreover, the MIC90 in data set [7] was determined as 1.4 µg/mL (≈ 4.94 µM). Moreover, in [8], the inhibition at 80 min, 10 µM amounted to 54%. In data set [9], the inhibition at 1 h, 10 µM came out at 67%. Moreover, in data set [10], the inhibition at 0.5 h, 10 µM worked out at 62%. Also, the fraction unbound at 8 h, 10 µM in data set [11] was 0.051. In [12], the efflux ratio at 1 h is more than 1. Further, the remaining at 1 h, 1 µM in data set [13] was found to be 96%. Also, in [14], the Papp A→B at 1 h came out at 73.8 ×10⁻⁶ cm/s.

As for `O=C1c2ccccc2-n2c1nc1ccc(Br)cc1c2=O`, in data set [1], the MBC90 was 0.5 µg/mL (≈ 1.53 µM) and it took 0.25 µg/mL (≈ 0.764 µM) to inhibit growth (MIC). Also, the MIC in data set [4] is 0.5 µg/mL. In data set [5], the logD at 1 h was 1.69. For the same compound, in [6], the IC50 is more than 50 µg/mL. Besides, in [7], the MIC90 is more than 50 µg/mL. In data set [8], the inhibition at 80 min, 10 µM is 20%. In [9], the inhibition at 1 h, 10 µM was found to be 10%. Also, the inhibition at 0.5 h, 10 µM in data set [10] amounted to 10%. This compound also came in with a solubility in [15] of 49.4 µM (≈ 16.2 µg/mL).

`O=C1c2cc(Br)ccc2-n2c1nc1ccncc1c2=O` showed an MBC90 in data set [1] of 0.25 µg/mL (≈ 0.762 µM). In addition, the MIC in data set [1] came out at 1 µg/mL (≈ 3.05 µM); in data set [4] it was 0.5 µg/mL. Besides, the results for the solubility in [2], in data set [15] and in data set [16] were 45 µM (≈ 14.8 µg/mL), 34.4 µM (≈ 11.3 µg/mL) and 35.4 µM (≈ 11.6 µg/mL), respectively. This compound also displayed a logD at 1 h in data set [5] of 1.6. Also, in [6], the IC50 was more than 50 µg/mL. Further, the MIC90 in data set [7] was more than 50 µg/mL. Also, the inhibition at 80 min, 10 µM in data set [8] stood at 10%. The inhibition at 1 h, 10 µM in data set [9] was found to be 16%. Also, the inhibition at 0.5 h, 10 µM in data set [10] was found to be 14%. For the same compound, the remaining at 1 h, 1 µM in data set [13] was determined as 96%.

As to `O=C1c2cc(Cl)ccc2-n2c1nc1cc(F)ccc1c2=O`, the MBC90 in data set [1] came to 0.25 µg/mL (≈ 0.831 µM). Further, the MIC was 0.5 µg/mL (≈ 1.66 µM) in data set [1] and 0.5 µg/mL in data set [4]. For the same compound, the solubility in [2] is 2.5 µM (≈ 0.752 µg/mL); in [15], 10.3 µM (≈ 3.1 µg/mL); in [16], 1.1 µM (≈ 0.331 µg/mL). The compound further showed a Papp B→A at 1 h in data set [3] of 12.7 ×10⁻⁶ cm/s. In addition, the IC50 in [6] was more than 50 µg/mL. For the same compound, the MIC90 in [7] was more than 50 µg/mL. Besides, the efflux ratio at 1 h in data set [12] was more than 1. The remaining at 1 h, 1 µM in [13] was found to be 91%. In addition, the Papp A→B at 1 h in [14] came out at 28.5 ×10⁻⁶ cm/s.

Take `O=C1c2cc(OC(F)(F)F)ccc2-n2c1nc1ccccc1c2=O`: the MIC turned out to be 0.125 µg/mL (≈ 0.376 µM) in data set [1] and 0.5 µg/mL in data set [4]. Further, the solubility in [2] was 1.5 µM (≈ 0.498 µg/mL); in [15], 31.3 µM (≈ 10.4 µg/mL); in data set [16], 1 µM (≈ 0.332 µg/mL). In addition, the Papp B→A at 1 h in data set [3] came to 5.8 ×10⁻⁶ cm/s. Besides, the IC50 in [6] was more than 50 µg/mL. The MIC90 in data set [7] was more than 50 µg/mL. Further, the efflux ratio at 1 h in [12] was more than 1. Also, the remaining at 1 h, 1 µM in [13] is 59%. This compound gave a Papp A→B at 1 h in data set [14] of 22 ×10⁻⁶ cm/s.

In turn, `O=C1c2cc(Cl)ccc2-n2c1nc1ccccc1c2=O` yielded an MBC90 in [1] of 0.125 µg/mL (≈ 0.442 µM). Moreover, the minimal inhibitory concentration (MIC) is 0.125 µg/mL (≈ 0.442 µM) in data set [1] and 0.25 µg/mL in data set [4]. Moreover, the figures for the solubility in [2], in data set [15] and in data set [16] were 26.8 µM (≈ 7.58 µg/mL), 16.7 µM (≈ 4.72 µg/mL) and 3.3 µM (≈ 0.933 µg/mL), respectively. In data set [5], this compound gave a logD at 1 h of 2.76. Also, the IC50 in data set [6] was more than 50 µg/mL. In addition, the MIC90 in data set [7] is more than 50 µg/mL. Also, the inhibition at 80 min, 10 µM in data set [8] came to 38%. Moreover, the inhibition at 1 h, 10 µM in [9] worked out at 13%. Also, the inhibition at 0.5 h, 10 µM in [10] is 10%.
